The source of these data is ChEMBL document CHEMBL1156910, “Binding of curcumin and its long chain derivatives to the activator binding domain of novel protein kinase C” (Bioorg Med Chem, 2010).

As usually defined, the EC50 is the concentration needed to bring the measured effect to its halfway point. The low end stands for a more potent agent, the high end for a less potent agent.

The target in assay [1] is Protein kinase C theta type (Homo sapiens, UniProt Q04759). Nature of the assay: Binding affinity to GST-tagged PKCtheta expressed in Escherichia coli BL21(DE3) by fluorescence quenching. In short, it runs like this:
(§1)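 Isolated C1B subdomain made in E. coli as GST fusion, purified on glutathione-Sepharose, GST removed by thrombin, then ammonium sulfate precipitation and Superdex 75 gel filtration. Excitation 280 nm, intrinsic emission at 350 nm as (F0-F)/F, Hill fit gives EC50.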

Assay [2] has as its target Protein kinase C delta type (Homo sapiens, UniProt Q05655). Nature of the assay: Binding affinity to GST-tagged PKCdelta expressed in Escherichia coli BL21(DE3) by fluorescence quenching. Put shortly:
as §1

The target in assay [3] is T1, Protein kinase C epsilon type (Homo sapiens, UniProt Q02156).
T1 sequence (Q02156 whole entry): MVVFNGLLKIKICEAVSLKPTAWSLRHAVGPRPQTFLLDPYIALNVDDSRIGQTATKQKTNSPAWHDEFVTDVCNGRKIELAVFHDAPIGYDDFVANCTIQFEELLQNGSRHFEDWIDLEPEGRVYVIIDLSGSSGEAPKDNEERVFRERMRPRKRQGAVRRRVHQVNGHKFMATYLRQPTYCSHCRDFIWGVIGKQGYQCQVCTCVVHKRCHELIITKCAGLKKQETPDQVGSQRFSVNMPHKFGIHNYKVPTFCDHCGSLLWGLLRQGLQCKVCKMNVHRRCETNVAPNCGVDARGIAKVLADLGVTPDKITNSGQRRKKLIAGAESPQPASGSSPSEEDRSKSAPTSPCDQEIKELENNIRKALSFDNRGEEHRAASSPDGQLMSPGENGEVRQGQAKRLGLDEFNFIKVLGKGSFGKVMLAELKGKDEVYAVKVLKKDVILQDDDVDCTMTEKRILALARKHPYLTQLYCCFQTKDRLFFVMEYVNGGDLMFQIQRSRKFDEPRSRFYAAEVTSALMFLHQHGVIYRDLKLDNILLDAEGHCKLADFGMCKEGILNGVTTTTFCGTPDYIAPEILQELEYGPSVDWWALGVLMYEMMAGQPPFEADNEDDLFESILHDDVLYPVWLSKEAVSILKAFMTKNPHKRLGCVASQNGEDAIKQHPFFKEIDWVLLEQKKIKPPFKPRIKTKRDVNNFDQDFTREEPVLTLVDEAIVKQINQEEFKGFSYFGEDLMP
Description: Binding affinity to GST-tagged PKCepsilon expressed in Escherichia coli BL21(DE3) by fluorescence quenching. Put shortly:
as §1

Molecules are shown by their SMILES.

Sequence of Protein kinase C theta type (Q04759 whole entry, the tested form may be a part): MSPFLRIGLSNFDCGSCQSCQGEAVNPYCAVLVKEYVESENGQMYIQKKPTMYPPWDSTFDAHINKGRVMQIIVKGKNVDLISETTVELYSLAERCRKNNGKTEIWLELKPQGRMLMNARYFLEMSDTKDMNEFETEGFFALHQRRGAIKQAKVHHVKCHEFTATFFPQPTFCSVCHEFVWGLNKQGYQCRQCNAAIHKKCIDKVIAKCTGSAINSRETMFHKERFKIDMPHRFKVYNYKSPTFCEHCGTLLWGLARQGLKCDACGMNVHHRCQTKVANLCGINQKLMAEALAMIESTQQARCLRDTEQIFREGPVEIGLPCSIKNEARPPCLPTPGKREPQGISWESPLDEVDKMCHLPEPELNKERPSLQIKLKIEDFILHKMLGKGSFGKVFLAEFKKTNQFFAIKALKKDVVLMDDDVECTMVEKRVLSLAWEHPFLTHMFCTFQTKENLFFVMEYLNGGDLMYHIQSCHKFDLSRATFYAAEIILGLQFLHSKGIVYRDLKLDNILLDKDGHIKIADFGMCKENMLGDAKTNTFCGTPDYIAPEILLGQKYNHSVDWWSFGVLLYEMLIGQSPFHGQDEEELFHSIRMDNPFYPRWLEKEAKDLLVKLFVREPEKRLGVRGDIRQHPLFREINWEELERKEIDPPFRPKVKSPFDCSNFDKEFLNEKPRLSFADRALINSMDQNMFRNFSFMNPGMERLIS
Sequence of Protein kinase C delta type (Q05655 whole entry): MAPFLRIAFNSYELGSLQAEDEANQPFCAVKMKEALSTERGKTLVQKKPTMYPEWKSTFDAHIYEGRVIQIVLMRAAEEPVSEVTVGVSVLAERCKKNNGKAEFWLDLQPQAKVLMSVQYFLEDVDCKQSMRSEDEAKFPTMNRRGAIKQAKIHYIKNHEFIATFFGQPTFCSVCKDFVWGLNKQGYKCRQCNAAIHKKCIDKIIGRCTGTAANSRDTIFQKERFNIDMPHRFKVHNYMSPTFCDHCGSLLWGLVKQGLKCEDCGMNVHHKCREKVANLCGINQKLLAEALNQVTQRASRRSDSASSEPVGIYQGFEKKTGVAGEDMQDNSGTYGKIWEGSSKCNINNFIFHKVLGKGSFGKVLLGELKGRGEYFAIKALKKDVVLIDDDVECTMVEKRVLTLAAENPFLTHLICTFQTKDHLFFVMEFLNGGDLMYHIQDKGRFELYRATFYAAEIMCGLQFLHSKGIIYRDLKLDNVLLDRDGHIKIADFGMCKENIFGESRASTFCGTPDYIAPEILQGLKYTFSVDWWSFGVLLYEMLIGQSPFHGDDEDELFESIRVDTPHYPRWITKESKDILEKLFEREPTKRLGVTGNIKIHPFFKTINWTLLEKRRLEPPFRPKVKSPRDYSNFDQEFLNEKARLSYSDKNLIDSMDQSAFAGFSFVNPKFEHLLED

On to `O=C(/C=C(O)/C=C/c1ccc(O)c(O)c1)/C=C/c1ccc(O)c(O)c1`, for which the figures for the EC50 in assay [1], in assay [2] and in assay [3] were 6.57 µM, 12.5 µM and 11.1 µM, respectively.

With `CCCCCCCCOc1ccc(/C=C/C(O)=C/C(=O)/C=C/c2ccc(O)c(OC)c2)cc1OC`, the values for the concentration giving a half-maximal response (EC50) in assay [1], in assay [2] and in assay [3] were 4 µM, 8.69 µM and 9.79 µM, respectively.

`CCCCCCCC/C=C\CCCCCCCC(=O)OC[C@H](CO)OC(=O)CCCCCCC/C=C\CCCCCCCC`: the 50% effective concentration (EC50) in assay [1] was determined as 8.67 µM; in assay [2] it was 7.49 µM; in assay [3], 14.3 µM.

Take `CCCCCCCCCCCCCCCCOc1ccc(/C=C/C(O)=C/C(=O)/C=C/c2ccc(O)c(OC)c2)cc1OC`: the EC50 in assay [1] was determined as 5.95 µM; in assay [2], 8.98 µM; in assay [3] it was 10.6 µM.

`CCCCCCCCCCCCCC(=O)O[C@@H]1[C@@H](C)[C@@]2(O)[C@@H](C=C(CO)C[C@]3(O)C(=O)C(C)=C[C@@H]23)[C@@H]2C(C)(C)[C@]12OC(C)=O` [PHORBOL MYRISTATE ACETATE]: the concentration giving a half-maximal response (EC50) turned out to be 3.19 µM in assay [1], 5.17 µM in assay [2] and 5.56 µM in assay [3].

`COc1cc(/C=C/C(=O)CC(=O)/C=C/c2ccc(O)c(OC)c2)ccc1O` [CURCUMIN]: the values for the EC50 in assay [1], in assay [2] and in assay [3] were 11.1 µM, 10.7 µM and 8.81 µM, respectively.

The compound `CCCCCCCC(=O)OC[C@H](CO)OC(=O)CCCCCCC` came in with a concentration giving a half-maximal response (EC50) in assay [1] of 5.24 µM. This counts as single-digit micromolar.
